From ChEMBL document CHEMBL1136016, “Synthesis, biological activity, and molecular modeling investigation of new pyrazolo[4,3-e]-1,2,4-triazolo[1,5-c]pyrimidine derivatives as human A(3) adenosine receptor antagonists” (J Med Chem, 2002)
One block for each compound: values may come before it.

Experiments:
[1] = molecular target: T1, Adenosine receptor A1 (Homo sapiens, UniProt P30542); assay: Displacement of [3H]DPCPX from human Adenosine A1 receptor expressed in CHO cells; range 332-479; format: cell-based
T1 sequence (P30542 whole entry): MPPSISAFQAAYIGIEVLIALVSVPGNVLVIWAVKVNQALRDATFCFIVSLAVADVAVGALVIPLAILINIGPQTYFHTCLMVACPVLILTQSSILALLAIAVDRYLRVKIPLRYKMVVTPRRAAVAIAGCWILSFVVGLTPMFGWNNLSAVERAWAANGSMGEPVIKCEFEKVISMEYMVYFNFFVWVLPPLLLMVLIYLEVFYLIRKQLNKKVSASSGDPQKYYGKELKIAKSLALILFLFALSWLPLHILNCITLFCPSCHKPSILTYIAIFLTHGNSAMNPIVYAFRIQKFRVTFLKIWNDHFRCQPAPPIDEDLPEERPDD
Procedure, shortened: (§1)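 Human recombinant A1 receptor in CHO cell membranes, resuspended in 50 mM Tris HCl pH 7.4. Displacement run 120 min at 25 °C with 1 nM [3H]DPCPX, 50 µg protein per assay, and at least six to eight test concentrations. Nonspecific binding defined with CHA. Bound and free separated on glass-fiber filters; filter radioactivity counted. n = 3-6.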

[2] = molecular target: T2, Adenosine receptor A2a (Homo sapiens, UniProt P29274); assay: Displacement of [3H]SCH-58261 from human Adenosine A2A receptor expressed in HEK293 cells; range 174-230; format: cell-based
T2 sequence (P29274 whole entry): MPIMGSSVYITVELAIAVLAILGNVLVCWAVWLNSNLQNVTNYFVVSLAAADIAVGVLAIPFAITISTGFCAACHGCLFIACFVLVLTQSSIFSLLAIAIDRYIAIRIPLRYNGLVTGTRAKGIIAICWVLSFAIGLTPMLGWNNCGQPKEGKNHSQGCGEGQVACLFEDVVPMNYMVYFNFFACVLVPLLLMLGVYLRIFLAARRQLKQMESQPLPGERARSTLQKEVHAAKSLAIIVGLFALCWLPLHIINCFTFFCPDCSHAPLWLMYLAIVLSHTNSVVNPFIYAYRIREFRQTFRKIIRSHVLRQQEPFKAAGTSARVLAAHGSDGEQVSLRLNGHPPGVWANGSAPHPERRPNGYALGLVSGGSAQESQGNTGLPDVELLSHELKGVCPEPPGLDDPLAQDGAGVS

[3] = molecular target: T3, Adenosine receptor A3 (Homo sapiens, UniProt P0DMS8); assay: Displacement of [3H]MRE3008-F20 binding at human Adenosine A3 receptor expressed in HEK cells; range 0.82-1.01; format: cell-based, HEK293
T3 sequence (P0DMS8 whole entry): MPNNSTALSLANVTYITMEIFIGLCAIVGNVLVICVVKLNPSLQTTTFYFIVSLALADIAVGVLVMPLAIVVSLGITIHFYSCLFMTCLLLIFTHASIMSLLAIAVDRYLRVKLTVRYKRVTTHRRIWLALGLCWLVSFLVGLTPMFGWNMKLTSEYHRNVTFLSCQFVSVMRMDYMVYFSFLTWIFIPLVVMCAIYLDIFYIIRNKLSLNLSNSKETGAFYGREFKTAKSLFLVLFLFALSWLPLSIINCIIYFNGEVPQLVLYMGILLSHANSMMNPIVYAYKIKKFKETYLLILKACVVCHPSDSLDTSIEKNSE

[4] = molecular target: Adenosine receptors; A1 & A3 (Homo sapiens) (UniProt P30542+P0DMS8); assay: Selectivity ratio (hA1/hA3); format: protein assay
[5] = molecular target: T3, Adenosine receptor A3; assay: Inhibition of IB-MECA agonist-mediated cAMP production in CHO cell membranes expressing human Adenosine A3 receptor; range 4.4-15.2; format: functional, cell-based
[6] = molecular target: Adenosine receptors; A2b & A3 (Homo sapiens) (UniProt P29275+P0DMS8); assay: Selectivity ratio (h2B/hA3); format: protein assay
[7] = molecular target: T4, Adenosine receptor A2b (Homo sapiens, UniProt P29275); assay: Displacement of [3H]DPCPX from human Adenosine A2B receptor expressed in HEK293 cells; range 89-116; format: cell-based
T4 sequence (P29275 whole entry): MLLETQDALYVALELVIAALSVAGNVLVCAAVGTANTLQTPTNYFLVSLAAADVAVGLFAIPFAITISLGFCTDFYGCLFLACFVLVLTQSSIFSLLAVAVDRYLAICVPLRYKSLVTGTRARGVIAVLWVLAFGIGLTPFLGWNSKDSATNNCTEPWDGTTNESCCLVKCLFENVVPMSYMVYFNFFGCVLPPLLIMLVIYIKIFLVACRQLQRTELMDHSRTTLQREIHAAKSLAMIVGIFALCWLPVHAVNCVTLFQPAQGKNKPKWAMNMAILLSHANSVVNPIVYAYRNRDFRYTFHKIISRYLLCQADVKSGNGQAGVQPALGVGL
Procedure, shortened: (§2)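 Membranes from HEK-293 cells with human recombinant A2B receptor. Incubation 60 min at 25 °C in 50 mM Tris HCl, 10 mM MgCl2, 1 mM EDTA, 0.1 mM benzamidine, pH 7.4, with 2 IU/mL adenosine deaminase and 40 nM [3H]DPCPX. At least six to eight test concentrations. Nonspecific binding defined with NECA. n = 3-6.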

[8] = molecular target: T1, Adenosine receptor A1; assay: Displacement of [3H]DPCPX from human Adenosine A1 receptor expressed in CHO cells; range 198-382; format: cell-based; procedure, shortened: as §1
[9] = molecular target: T4, Adenosine receptor A2b; assay: Displacement of [3H]DPCPX from human Adenosine A2B receptor expressed in HEK293 cells; range 149-204; format: cell-based
Procedure, shortened: (§3)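 HEK-293 membranes expressing the human receptor were incubated 60 min at 25 °C. Six to eight test concentrations were used. Nonspecific binding was set with NECA. n = 3-6.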

[10] = molecular target: T3, Adenosine receptor A3; assay: biochemical
[11] = molecular target: T2, Adenosine receptor A2a; assay: Displacement of [3H]SCH-58261 from human Adenosine A2A receptor expressed in HEK293 cells; range 96-133; format: cell-based
[12] = molecular target: T4, Adenosine receptor A2b; assay: Displacement of [3H]DPCPX from human Adenosine A2B receptor expressed in HEK293 cells; range 124-180; format: cell-based; procedure, shortened: as §3
[13] = molecular target: T3, Adenosine receptor A3; assay: Displacement of [3H]MRE3008-F20 from human Adenosine A3 receptor expressed in HEK cells; range 0.53-0.68; format: cell-based, HEK293
[14] = molecular target: T1, Adenosine receptor A1; assay: Displacement of [3H]DPCPX from human Adenosine A1 receptor expressed in CHO cells; range 184-333; format: cell-based
[15] = molecular target: T2, Adenosine receptor A2a; assay: Displacement of [3H]SCH-58261 from human Adenosine A2A receptor expressed in HEK293 cells; range 78-114; format: cell-based
[16] = molecular target: T2, Adenosine receptor A2a; assay: Displacement of [3H]SCH-58261 from human Adenosine A2A receptor expressed in HEK293 cells; range 552-839; format: cell-based
[17] = molecular target: T3, Adenosine receptor A3; assay: Inhibition of IB-MECA agonist-mediated cAMP production in CHO cell membranes expressing human Adenosine A3 receptor; range 1.8-5.6; format: functional, cell-based
[18] = molecular target: T1, Adenosine receptor A1; assay: Displacement of [3H]DPCPX from human Adenosine A1 receptor expressed in CHO cells; range 885-1163; format: cell-based; procedure, shortened: as §1
[19] = molecular target: T3, Adenosine receptor A3; assay: biochemical; remark: listed apart in the source
[20] = molecular target: T4, Adenosine receptor A2b; assay: Displacement of [3H]DPCPX from human Adenosine A2B receptor expressed in HEK293 cells; range 128-156; format: cell-based; procedure, shortened: as §2
[21] = molecular target: T1, Adenosine receptor A1; assay: Displacement of [3H]DPCPX from human Adenosine A1 receptor expressed in CHO cells; range 237-384; format: cell-based
Procedure, shortened: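 Competition binding on membranes of CHO cells stably expressing human A1 receptor, resuspended in 50 mM Tris HCl pH 7.4. Incubation 120 min at 25 °C with 1 nM [3H]DPCPX, 50 µg protein per assay and at least six to eight test concentrations. CHA defined nonspecific binding. Bound ligand separated on glass-fibre filters and counted; n = 3-6.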

[22] = molecular target: T3, Adenosine receptor A3; assay: Displacement of [3H]MRE3008-F20 from human Adenosine A3 receptor expressed in HEK cells; range 0.31-0.56; format: cell-based, HEK293
[23] = molecular target: T4, Adenosine receptor A2b; assay: Displacement of [3H]DPCPX from human Adenosine A2B receptor expressed in HEK293 cells; range 34-62; format: cell-based; procedure, shortened: as §3
[24] = molecular target: T2, Adenosine receptor A2a; assay: Displacement of [3H]SCH-58261 from human Adenosine A2A receptor expressed in HEK293 cells; range 8-18; format: cell-based
[25] = molecular target: T1, Adenosine receptor A1; assay: Displacement of [3H]DPCPX from human Adenosine A1 receptor expressed in CHO cells; range 290-418; format: cell-based; procedure, shortened: as §1
[26] = molecular target: T3, Adenosine receptor A3; assay: Displacement of [3H]MRE3008-F20 from human Adenosine A3 receptor expressed in HEK cells; range 0.37-0.56; format: cell-based, HEK293
[27] = molecular target: T2, Adenosine receptor A2a; assay: Displacement of [3H]SCH-58261 from human Adenosine A2A receptor expressed in HEK293 cells; range 40-62; format: cell-based

- Ki [1]: 400 nM
- Ki [2]: 200 nM
- Ki [3]: 0.91 nM
- Ratio [4]: 440
- IC50 [5]: 8.2 nM
- Ratio [6]: 111
- Ki [7]: 101 nM
SMILES: Cn1cc2c(nc(NC(=O)Nc3ccccc3Cl)n3nc(-c4ccco4)nc23)n1

- Ki [16]: 680 nM
- IC50 [17]: 3.2 nM
- Ki [18]: 1020 nM
- Ratio [4]: 4230
- Ki [19]: 0.24 nM
- Ratio [6]: 592
- Ki [20]: 142 nM
SMILES: Cn1cc2c(nc(NC(=O)Nc3ccc4c(c3)OCO4)n3nc(-c4ccco4)nc23)n1

- Ki [21]: 302 nM
- Ki [22]: 0.4 nM
- Ratio [4]: 755
- Ki [23]: 46 nM
- Ki [24]: 12 nM
- Ratio [6]: 115
SMILES: CCCn1cc2c(nc(NC(=O)Nc3ccc(C)cc3)n3nc(-c4ccco4)nc23)n1

- Ki [12]: 150 nM
- Ki [25]: 350 nM
- Ki [26]: 0.45 nM
- Ki [27]: 50 nM
- Ratio [4]: 778
- Ratio [6]: 333
SMILES: CCCn1cc2c(nc(NC(=O)Nc3ccc(Br)cc3)n3nc(-c4ccco4)nc23)n1

The next lines start with the compound.

SMILES: CCCn1cc2c(nc(NC(=O)Nc3cccc(OC)c3)n3nc(-c4ccco4)nc23)n1
- Ki [8]: 275 nM
- Ki [9]: 175 nM
- Ratio [4]: 688
- Ki [10]: 0.4 nM
- Ratio [6]: 438
- Ki [11]: 113 nM

SMILES: CCCCn1cc2c(nc(NC(=O)Nc3cccc(OC)c3)n3nc(-c4ccco4)nc23)n1
- Ki [12]: 150 nM
- Ratio [4]: 413
- Ki [13]: 0.6 nM
- Ki [14]: 248 nM
- Ki [15]: 95 nM
- Ratio [6]: 250
